Assay results from ChEMBL document CHEMBL2021925, “In vitro antimycoplasmal activity of Citrus bergamia essential oil and its major components” (2012).

Tests used:
[1] = tested on: Metamycoplasma hominis; test: Antimycoplasmal activity against Mycoplasma hominis PG21 after 24 to 48 hrs by broth microdilution method; format: functional
How it was run: (§1)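 Strains were grown in SP-4 broth and stored frozen at -80 C until testing. Broth microdilution with agent concentrations expressed as % v/v. MIC was the lowest concentration preventing the broth colour change when the growth-control tube changed: pH falling from 7.5 to 7.0 for M. fermentans, rising from 6.0 to 6.5 for M. hominis. Incubation was 24–48 h. Each strain was tested six times, plus six more times on different days. Growth and sterility controls were included.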

[2] = tested on: Mycoplasma fermentans; test: Antimycoplasmal activity against Mycoplasma fermentans Pg18 after 24 to 48 hrs by broth microdilution method; format: functional, Mycoplasmopsis fermentans; how it was run: as §1
[3] = tested on: Mycoplasmoides pneumoniae; test: Antimycoplasmal activity against Mycoplasma pneumoniae M129 after 3 to 5 days by broth microdilution method

MIC50 [1] | MIC90 [1] | MIC90 [2] | MIC90 [3] | Compound
4 %v/v | 8 %v/v | 1 %v/v | 0.03 %v/v | C=C(C)[C@H]1CC=C(C)CC1 [D-LIMONENE]
1 %v/v | 1 %v/v | 0.06 %v/v | 0.015 %v/v | C=CC(C)(O)CCC=C(C)C (configuration not stated) [LINALOOL]
0.015 %v/v | 0.015 %v/v | 0.12 %v/v | 0.015 %v/v | C=CC(C)(CCC=C(C)C)OC(C)=O (configuration not stated) [LINALYL ACETATE]
